Bioassay records from PubChem.
HTR2A ag: activates the mouse 5-HT2A serotonin receptor | AID 624169 | P35363 | CHO-K1 mHTR2A beta-arrestin complementation, luminescence; percent of 30 µM serotonin response | 360,000 tested, 0.66% active | activation, % at 7.6 µM;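 active = activation above a run cutoff, the mean activation of all tested compounds plus 3 SD, cut at about 14% in these data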;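 note: 0% = plate median of compound wells and 100% = 30 µM serotonin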
TAAR1 antagonist: antagonists of human TAAR1; AID 624466; Q96RJ0; 360,000 tested, 1.5% active; CHO RD-HGA16 TAAR1, Fluo-8 calcium fluorescence, antagonist; inhibition, % at 3 µM;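 active = inhibition above a per-plate cutoff, the mean inhibition of test compounds on that plate plus 3 SD, cut at about 49% in these data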;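 note: 0% = DMSO plus EC80 beta-PEA response and 100% = DMSO alone without agonist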
Target sequence (Q96RJ0 whole entry, looked up): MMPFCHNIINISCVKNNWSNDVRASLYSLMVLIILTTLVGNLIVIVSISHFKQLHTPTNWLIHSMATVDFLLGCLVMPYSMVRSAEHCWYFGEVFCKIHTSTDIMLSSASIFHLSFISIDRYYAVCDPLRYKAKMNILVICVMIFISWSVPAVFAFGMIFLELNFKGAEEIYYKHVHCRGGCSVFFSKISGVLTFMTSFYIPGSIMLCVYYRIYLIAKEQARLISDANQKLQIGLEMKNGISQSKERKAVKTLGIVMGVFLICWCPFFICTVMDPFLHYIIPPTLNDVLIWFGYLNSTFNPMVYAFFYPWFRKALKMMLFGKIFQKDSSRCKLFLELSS
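Assay system: RD-HGA16 CHO cells with stable hTAAR1 and Gα16 / Reagent: EC80 β-phenethylamine stimulus / Doses: 3 µM, single point / Timing: dye loading 75 min at 37 °C, then 30 min room temperature / Measured by: Fluo-8 intracellular calcium dye fluorescence, real-time kinetic reads / Controls: vehicle wells and EC80 agonist wells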
TAAR1 agonist: human TAAR1 agonism; activation, % at 3 µM; AID 624467; Q96RJ0; CHO RD-HGA16 TAAR1, Fluo-8 calcium fluorescence; vehicle wells 0%, saturating PEA agonist 100%; 360,000 tested, 0.99% active;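 active = activation above the mean activation of all test compounds in the run plus 3 SD, cut at about 38% in these data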
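Test system: RD-HGA16 (CHO) cells co-expressing Gα16 and hTAAR1 | Doses: Single dose, 3 µM | Schedule: 17-24 h seeding, 75 min 37 °C dye, 30 min RT | Evaluation: % activation from peak over basal fluorescence ratio, DMSO-to-PEA scaled | Technique: Kinetic Fluo-8 calcium fluorescence | Benchmarks: Low control DMSO, high control PEA (EC100)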
MC4R ag barr: activates human MC4R beta-arrestin recruitment; P32245; U2OS MC4R beta-arrestin complementation, luminescence; percent of melanotan II response, DMSO zero; activation, % at 8.9 µM; 360,000 tested, 0.98% active;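 active = activation above a per-plate cutoff, the mean activation of sample wells on that plate plus 3 SD, cut at about 8% in these data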
Beta2AR agonist: human beta-2 adrenergic receptor agonism by FAP. 340,000 tested, 0.43% active. Am2.2-beta2AR cells, FAP receptor internalization, flow cytometry. response, % (no concentration beside the values);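 active = response above a set limit, near 3 SD of response in nonfluorescent compounds, cut at about 42% in these data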
MC4R antag cAMP: human MC4R antagonism in cAMP assay; P32245; MC4R-expressing cells, MTII-stimulated cAMP, LANCE TR-FRET; inhibition, % at 6.5 µM; 360,000 tested, 0.48% active; AID 540295;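 active = inhibition above its plate's cutoff, the mean of tested wells on that plate plus 3 SD, cut at about 29% in these data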;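 note: 0% = Melanotan II alone and 100% = Melanotan II plus saturating MCL0020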
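System: U2OS-MC4R stable cell line; Technique: Eu-cAMP/anti-cAMP TR-FRET, emission 671 nm; Repeats: single well per compound; Also added: Melanotan II; Dosing: one concentration, 6.5 µM nominal; Schedule: 30-min compound, 1-h challenge, 1-h detection, room temperature.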
TAAR1 nonsel count: nonselective antagonism, TAAR1 counter-screen; shares compounds with TAAR1 antagonist; counterscreen cell line, calcium fluorescence, antagonist mode; 2,400 tested, 77% active; AID 651780; inhibition, % at 3 µM; in the data active = inhibition above about 22%;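 note: CHO-Ga16 host cells stimulated with ATP at an EC80 level; 0% = agonist EC80 plus vehicle and 100% = vehicle without agonist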
TAAR1 antag conf: confirmation of human TAAR1 antagonists. inhibition, % at 3 µM. 2,400 tested, 40% active. TAAR1-expressing cells, fluorescence antagonist read-out. shares compounds with TAAR1 antagonist; in the data active = inhibition above about 49%;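 note: CHO-Ga16 host cells challenged with agonist PEA near its EC80; 0% = agonist at EC80 plus vehicle and 100% = vehicle with no agonist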
Ga16 ag counter: nonselective Ga16 agonism, counter-screen | shares compounds with TAAR1 antagonist | Ga16-expressing cells, calcium fluorescence, agonist counterscreen | activation, % at 3 µM | 2,400 tested, 18% active | AID 651953; in the data active = activation above about 12%;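 note: 0% = vehicle wells and 100% = saturating stimulus response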
TAAR1 ag counter: activates human TAAR1 in antagonist counter-screen | shares compounds with TAAR1 antagonist | hTAAR1 cell line, fluorescence activation, agonist mode | activation, % at 3 µM | 2,400 tested, 2% active; in the data active = activation above about 37%;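 note: CHO cells stably expressing TAAR1 with calcium dye readout; 0% = DMSO vehicle and 100% = full agonist response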
* marks the source's active call; other numbers are inactive results; · = no result shown. Compounds with a hit are over-represented: about 4.3% of the library has one in this group of screens.

SMILES	HTR2A ag	TAAR1 antagonist	TAAR1 agonist	MC4R ag barr	Beta2AR agonist	MC4R antag cAMP	TAAR1 nonsel count	TAAR1 antag conf	Ga16 ag counter	TAAR1 ag counter
CCCCS(=O)(=O)NCC1CCN(C(=O)C(=O)c2cc3ccccc3o2)CC1	·	-9	-1	·	·	·	·	·	·	·
O=C(O)CCCC[n+]1ccccc1	·	-16	2	·	·	·	·	·	·	·
COc1ccccc1CNC(=O)c1cc(-c2cccnc2)nc2ccccc12	-1	74*	15	0	-4	17	23*	39	10	14
CCC(=O)N1CCN(c2ccc(NC(=O)COc3ccccc3[N+](=O)[O-])cc2)CC1	-3	86*	21	-1	6	-4	32*	57*	14*	15
CCN(CC(=O)Nc1c(C(=O)OC)[nH]c2ccc(Cl)cc12)c1ccc2c(c1)OCO2	-5	60*	6	-2	15	-11	27*	37	5	3
COc1ccc(CN2C(=O)CN(S(C)(=O)=O)CC2(C)C(=O)NCc2ccccc2)cc1OC (configuration not stated)	0	4	2	·	·	·	·	·	·	·
CCOC(=O)CCP(=O)(O)C(C)(O)c1ccccc1 (configuration not stated)	3	107*	6	-1	3	2	-1	-2	7	7
CCOc1cc(/C=N/NC(=O)C(O)(c2ccccc2)c2ccccc2)ccc1OC(=O)c1ccco1	-2	80*	14	1	1	-7	33*	56*	8	7
O=C(c1cc(C2CC2)nn1-c1ccccc1)N1CCN(c2ccccn2)CC1	-7	9	3	-2	-10	-1	·	·	·	·
C=CCN1C[C@H](COC(=O)c2cccc(C)c2)Oc2cccc(F)c2S1(=O)=O	·	49*	1	·	·	·	38*	50*	7	6
C(=N\Nc1nc2ccccc2s1)/c1ccc2c(c1)OCO2	-6	1	5	8	11	4	·	·	·	·
CCN=C1SC(C(=O)Nc2cc(Cl)cc(Cl)c2)CC(=O)N1CC (configuration not stated)	-1	20	5	-1	9	6	·	·	·	·
O=C(NCc1nc2ccccc2[nH]1)C1=C[C@@H](c2ccc(C(F)(F)F)cc2)C[C@@H](OCc2ccc(CO)cc2)O1	-2	52*	12	1	16	12	25*	23	5	6
Cc1sc2ncnc(N3CCC(C(=O)NNC(=O)COc4cccc(C(F)(F)F)c4)CC3)c2c1C	2	64*	17	-1	12	6	28*	41	11	28
CCNC(=O)COC(=O)CNC(=O)c1cc(Cl)cc([N+](=O)[O-])c1	-1	-25	6	-3	4	1	·	·	·	·
O=C(c1ccc(CS(=O)Cc2ccccc2Cl)o1)N1CCN(c2ccccn2)CC1 (configuration not stated)	-4	49*	17	0	-6	-3	15	32	8	6
COc1ccc(-c2cc(C(=O)N(C)CC(=O)Nc3ccccc3Br)c3ccccc3n2)cc1OC	8	65*	12	-3	18	11	29*	51*	8	6
Cc1ccc(S(=O)(=O)N2CCN(S(=O)(=O)N3CCCCC3)CC2)cc1C	0	-8	-1	0	-10	2	·	·	·	·
